Sampled rows, rich in hits. Any-hit rate of the full collection: about 5.9%.
Pf Dd2 inh – P. falciparum Dd2 growth inhibitors, primary screen, SYBR Green fluorescence, single dose replicates; activity change, % at 10 µM; AID 1159554, 2015; 72 h; active compounds read low; hit rate 2.3% among 94,000; in the data active = activity change below about -80%; inconclusive = no clear call, values can overlap the other calls
IDH1 R132H inh – inhibitors of IDH1 R132H reductase, primary screen, biochemical, plate reader, single point | diaphorase/resazurin fluorescence, 60 min | inhibition, % at 10 µM | hit rate 0.18% among 70,000; in the data active = inhibition above about 34%; inconclusive = no clear call, values can overlap the other calls; inactive = below about 11%;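 note: 0% = DMSO and 100% = no enzyme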
GASC1 inh – inhibitors of GASC-1 (KDM4C) histone demethylase, primary screen, biochemical, single concentration HTS. Lysine-specific demethylase 4C (Homo sapiens), Q9H3R0. GST-KDM4C 2-372, H3K9me3 peptide, LANCE TR-FRET. inhibition, % at 12.5 µM. hit rate 0.15% among 96,000. AID 720574, 2013;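 active = mean replicate inhibition above about 25%, with at least 55% of replicates also reaching it, limit read from the data, passing the limit was not always enough; inconclusive = only one of those two conditions met; inactive = neither condition met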
Target sequence (Q9H3R0 2-372 limits assumed): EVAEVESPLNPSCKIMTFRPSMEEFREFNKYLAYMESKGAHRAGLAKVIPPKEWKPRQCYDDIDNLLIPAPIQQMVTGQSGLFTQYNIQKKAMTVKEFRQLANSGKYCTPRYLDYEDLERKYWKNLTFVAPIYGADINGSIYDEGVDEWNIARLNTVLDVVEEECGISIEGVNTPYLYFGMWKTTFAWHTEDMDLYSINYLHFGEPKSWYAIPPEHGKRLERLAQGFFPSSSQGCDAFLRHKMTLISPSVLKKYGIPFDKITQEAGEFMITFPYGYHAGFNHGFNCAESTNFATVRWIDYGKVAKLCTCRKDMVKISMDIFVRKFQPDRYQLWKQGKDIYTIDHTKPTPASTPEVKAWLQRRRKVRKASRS
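Assay system: GST-GASC-1 enzyme fragment 2-372 | Amount: 10 nM enzyme | Medium: HEPES buffer, pH 7.5, plus ascorbate | Reagent: H3K9me3 peptide substrate, Fe(II), 2-oxoglutarate | Doses: Single-point compound screen | Incubation: 30 min demethylation and 1 h detection at room temperature | Measured by: LANCE TR-FRET, excitation 340 nm, emissions 618 and 671 nm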
T cruzi growth-1 – T. cruzi intracellular proliferation inhibitors, primary screen, cell-based, beta-gal Tulahuen parasites, NIH3T3 host, luminescence; T. cruzi beta-gal in NIH3T3, GalScreen luminescence, 90 h; inhibition, % at 8.34 µM; hit rate 5.9% among 77,000;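 active = mean inhibition above about 93%, with at least 55% of replicates each passing it, limit read from the data, passing the limit was not always enough; inconclusive = only one of those two conditions holds; inactive = neither condition holds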
T cruzi growth-2 – T. cruzi intracellular proliferation inhibitors, confirmation, cell-based, NIH3T3 host, beta-gal parasite, luminescence, cherry-pick | hit rate 72% among 5,600 | T. cruzi beta-gal in NIH3T3, GalScreen luminescence, 90 h | inhibition, % at 8.35 µM | shares compounds with T cruzi growth-1 | AID 651739, 2012;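 active = mean replicate inhibition above about 95% and at least 55% of replicates individually reaching it, limit read from the data; inconclusive = only one of the two criteria is met; inactive = neither criterion is met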
T cruzi growth-3 – inhibitors of intracellular T. cruzi replication, confirmation, NIH3T3 host cells, beta-gal parasites, cherry-pick, set 2; inhibition, % at 2.09 µM; T. cruzi beta-gal in NIH3T3, GalScreen luminescence, 90 h; hit rate 21% among 5,600; shares compounds with T cruzi growth-1;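 active = mean inhibition above about 95%, with at least 55% of replicates also reaching it, limit read from the data; inconclusive = meets just one of the two conditions; inactive = meets neither condition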;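 note: plate controls were neutral control median for no effect and positive control median for full effect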
3T3 cytotox – cytotoxicity in mouse NIH/3T3 fibroblasts, confirmation, cytotoxicity control for T. cruzi proliferation inhibitor project, cell-based, cherry-pick, single point; shares compounds with T cruzi growth-1; NIH/3T3 viability, CellTiter-Glo ATP luminescence, 90 h; cytotoxicity (signal decrease), % at 8.35 µM; hit rate 14% among 5,600;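 active = mean signal decrease across replicates above about 35% based on untreated-well scatter, with enough replicates individually passing, limit read from the data; inconclusive = no rule stated though some were filed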;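 note: 0% = median of neutral control wells and 100% = median of positive control wells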
3T3 cytotox 2 – NIH/3T3 fibroblast cytotoxicity, confirmation, cytotoxicity control, cell-based, cherry-pick, single point, set 2; shares compounds with T cruzi growth-1; NIH/3T3 viability, CellTiter-Glo ATP luminescence, 90 h; inhibition, % at 24.9 µM; hit rate 56% among 5,600; AID 651744, 2012;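 active = mean loss of cell viability signal at or above a set limit, and enough replicates individually reaching it; inconclusive = meets only the mean limit or only the replicate share; inactive = meets neither condition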;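 note: 0% = median of neutral control wells and 100% = median of positive control wells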
The depositor's hits bear a star; ? = inconclusive; / = no result given; + = active, no number.

SMILES	Pf Dd2 inh	IDH1 R132H inh	GASC1 inh	T cruzi growth-1	T cruzi growth-2	T cruzi growth-3	3T3 cytotox	3T3 cytotox 2
N#C[C@@H]1[C@@H](c2ccc(-c3ccc(F)cc3)cc2)[C@@H](CO)N1c1nc(-c2ccccc2)cs1	-40	/	-3	105*	108*	96*	16	13
COc1ccc(S(=O)(=O)N2CCCCN3[C@H](C2)[C@H](c2ccc(C#CC(C)C)cc2)[C@@H]3CO)cc1	-24	/	-1	118*	107*	105*	1	69*
CNC[C@@H]1OCCCC[C@@H](C)Oc2ccc(NC(=O)Nc3ccc(C(F)(F)F)cc3)cc2C(=O)N([C@@H](C)CO)C[C@H]1C	-10	/	0	?	15	12	17	1
CCCC#Cc1ccc2c(c1)O[C@H](CN(C)Cc1cncnc1)[C@@H](C)CN([C@@H](C)CO)S2(=O)=O	-40	24	39*	?	107*	101*	?	99*
C[C@H]1CN([C@@H](C)CO)S(=O)(=O)c2ccc(C3=CCCCC3)cc2O[C@H]1CN(C)Cc1ccccc1	-53	0	0	120*	91	93	68*	105*
C[C@@H]1CN([C@H](C)CO)S(=O)(=O)c2ccc(C#CC3CC3)cc2O[C@H]1CN(C)C(=O)Cc1ccncc1	-64	7	1	79	/	/	/	/
CC(C)C#Cc1ccc([C@H]2[C@@H](CO)N3CCCCN(S(=O)(=O)Cc4ccccc4)C[C@@H]23)cc1	5	/	1	109*	108*	65	27	12
C[C@H]1CN([C@@H](C)CO)C(=O)c2cc(NC(=O)C3CCCCC3)ccc2O[C@@H]1CN(C)Cc1ccc(-c2ccccc2)cc1	-42	/	0	104*	109*	70	33	21
N#Cc1ccc(NC(=O)CCCn2cc([N+](=O)[O-])cn2)cc1	/	0	/	/	/	/	/	/
CS(=O)(=O)N(CC(=O)Nc1ccc(Cl)c(Cl)c1)c1ccc(I)cc1	/	0	/	/	/	/	/	/
CNC[C@H]1Oc2ncc(C#CCC(C)C)cc2C(=O)N([C@H](C)CO)C[C@H]1C	-57	0	-1	105*	106*	89	5	22
C[C@@H]1CCCCO[C@@H](CN(C)CC2CCCCC2)[C@H](C)CN([C@H](C)CO)C(=O)c2cc(NC(=O)Nc3ccc(C(F)(F)F)cc3)ccc2O1	-81*	-1	-2	?	106*	116*	118*	105*
Cc1cc(N(CC(=O)Nc2cccc([N+](=O)[O-])c2C)S(C)(=O)=O)ccc1Br	/	0	/	/	/	/	/	/
N#C[C@H]1N[C@H](CO)[C@H]1c1ccc(C#CC2CCCC2)cc1	4	/	4	101*	99*	68	5	27*
Cc1noc(C)c1S(=O)(=O)N(C)C[C@H]1OCCCC[C@@H](C)Oc2ccc(NC(=O)Nc3ccc(C(F)(F)F)cc3)cc2C(=O)N([C@H](C)CO)C[C@@H]1C	-53	-1	-2	110*	108*	102*	7	32*
C[C@H]1CN([C@@H](C)CO)C(=O)c2c(c3ccccc3n2C)-c2ccccc2CO[C@H]1CN(C)S(=O)(=O)c1cn(C)cn1	-23	-2	0	101*	16	7	2	22
COc1ccc(-c2cc(=O)c3cc(OCC(=O)Nc4ccc(C)cc4C)ccc3o2)cc1	/	0	/	/	/	/	/	/
C[C@@H]1CN([C@H](C)CO)C(=O)c2cc(NC(=O)Nc3ccc(C(F)(F)F)cc3)ccc2O[C@@H](C)CCCCO[C@H]1CN(C)Cc1ccc2c(c1)OCO2	-57	6	0	?	?	103*	22	104*
COc1ccc(CN(C)C[C@@H]2OCCCC[C@@H](C)Oc3ccc(NC(=O)Nc4cccc5ccccc45)cc3C(=O)N([C@@H](C)CO)C[C@H]2C)cc1	-59	0	14	79	/	/	/	/
CCC(=O)N1CCCCN2[C@H](C1)[C@@H](c1ccc(-c3cccnc3)cc1)[C@@H]2CO	-25	/	0	-26	/	/	/	/
COc1ccc(CN(C)C[C@H]2Oc3ccc(NS(=O)(=O)c4c(C)noc4C)cc3CC(=O)N([C@@H](C)CO)C[C@H]2C)cc1	3	/	3	20	/	/	/	/
C[C@H](CO)N1C[C@H](C)[C@@H](CN(C)C(=O)Nc2cccc3ccccc23)OCCCC[C@H](C)Oc2ccc(NC(=O)Nc3ccccc3)cc2C1=O	12	1	1	55	/	/	/	/
CO[C@H](CN(C)C(=O)C1CCOCC1)[C@H](C)CN(C(=O)Nc1ccc(C(F)(F)F)cc1)[C@H](C)CO	12	0	1	113*	104*	39	11	45*
CN(C)CC(=O)N1CCCCN2[C@@H](CO)[C@@H](c3ccc(/C=C/c4ccccc4)cc3)[C@@H]2C1	-78	/	0	102*	99*	113*	120*	104*
CCn1c(SCC(=O)Nc2ccc(C)cc2C)nnc1-c1cccs1	/	0	/	/	/	/	/	/
CC(C)C#Cc1ccc2c(c1)O[C@@H](CN(C)C(=O)c1ccccc1)[C@@H](C)CN([C@H](C)CO)S2(=O)=O	-52	0	0	69	/	/	/	/
CCOC(=O)c1c(NC(=O)Cn2c(=O)oc3ccccc32)sc(C(C)=O)c1C	/	0	/	/	/	/	/	/
OC[C@H]1[C@H](c2ccc(-c3ccccc3)cc2)[C@@H]2CN(CCC(F)(F)F)CCCCN12	-65	/	0	106*	100*	75	65*	102*

Screening results deposited in PubChem BioAssay by Broad Institute.
